Test results from ChEMBL document CHEMBL5303300, “EUbOPEN Chemogenomics Library - Multiplex” (2023).
Several values for one entry are separate records, joined by “and”; a condition that tells them apart may be missing. Equal entries are not always repeated.

System: Fibroblast
Assay: Multiplex assay against human fibroblast
Type: toxicity, cell-based
Conditions: number of replicates 2
Outline: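 Per cents of healthy-nucleus cells form the tubulin, mitochondrial-mass and membrane-permeability phenotype values. Live cells were stained at seeding with Hoechst33342, BioTracker Green Microtubule Cytoskeleton Dye, MitoTracker Red and Annexin V Alexa Fluor 680. After compound addition they were imaged on a CQ1 microscope at 37°C and 5% CO2, and CellPathfinder machine-learning gating split them into Hoechst high-intensity objects or normal cells, normal cells into healthy, pyknosed or fragmented nuclei, and pyknosed cells into mitotic or apoptotic.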

[1] = 12 h, 1 µM, compound concentration 1 uM
[2] = 12 h, 10 µM, compound concentration 10 uM
[3] = 24 h, 1 µM, compound concentration 1 uM
[4] = 24 h, 10 µM, compound concentration 10 uM
[5] = 48 h, 1 µM, compound concentration 1 uM
[6] = 48 h, 10 µM, compound concentration 10 uM

What does the source list for COc1ccc(NC(=O)c2ccc(-c3ccc(-c4noc(C)n4)cc3C)cc2)cc1OCCN(C)C.Cl?
Population Apoptotic (%) [1]: 34% and 50%; Population Fragmented Nuclei (%) [1]: 23% and 26%; Population Healthy Nuclei (%) [1]: 60% and 51%; Population Hoechst High Intensity Objects (%) [1]: 0%; Population Mitochondria Different-Phenotype (%) [1]: 6% and 5%; Population Mitotic Cells (%) [1]: 65% and 50%; Population Normal (%) [1]: 100% and 99%; Population Pyknosed Nuclei (%) [1]: 15% and 21%; Population Tubulin-Different-Phenotype (%) [1]: 39% and 56%; Total Cell Count [1]: 247 and 176; Population Fragmented Nuclei (%) [2]: 14% and 30%; Population Healthy Nuclei (%) [2]: 29% and 48%; Population Hoechst High Intensity Objects (%) [2]: 2% and 0%; Population Membrane Permeable-Phenotype (%) [2]: 14% and 7%; Population Mitochondria Different-Phenotype (%) [2]: 29% and 25%; Population Normal (%) [2]: 97% and 100%; Population Pyknosed Nuclei (%) [2]: 56% and 20%; Population Tubulin-Different-Phenotype (%) [2]: 82% and 72%; Total Cell Count [2]: 117 and 158; Population Apoptotic (%) [3]: 46% and 65%; Population Fragmented Nuclei (%) [3]: 32% and 19%; Population Healthy Nuclei (%) [3]: 58% and 57%; Population Hoechst High Intensity Objects (%) [3]: 2% and 0%; Population Membrane Permeable-Phenotype (%) [3]: 4% and 6%; Population Mitochondria Different-Phenotype (%) [3]: 10% and 9%; Population Mitotic Cells (%) [3]: 53% and 34%; Population Normal (%) [3]: 97% and 99%; Population Pyknosed Nuclei (%) [3]: 9% and 22%; Population Tubulin-Different-Phenotype (%) [3]: 44% and 59%; Total Cell Count [3]: 288 and 170; Population Apoptotic (%) [4]: 94% and 90%; Population Fragmented Nuclei (%) [4]: 13% and 26%; Population Healthy Nuclei (%) [4]: 16% and 10%; Population Hoechst High Intensity Objects (%) [4]: 0%; Population Mitochondria Different-Phenotype (%) [4]: 38% and 83%; Population Mitotic Cells (%) [4]: 5% and 9%; Population Normal (%) [4]: 100%; Population Pyknosed Nuclei (%) [4]: 69% and 62%; Population Tubulin-Different-Phenotype (%) [4]: 72% and 66%; Total Cell Count [4]: 108 and 116; Population Apoptotic (%) [5]: 86% and 73%; Population Fragmented Nuclei (%) [5]: 25% and 32%; Population Healthy Nuclei (%) [5]: 62% and 60%; Population Hoechst High Intensity Objects (%) [5]: 0% and 1%; Population Membrane Permeable-Phenotype (%) [5]: 6% and 1%; Population Mitochondria Different-Phenotype (%) [5]: 6% and 5%; Population Mitotic Cells (%) [5]: 13% and 26%; Population Normal (%) [5]: 100% and 98%; Population Pyknosed Nuclei (%) [5]: 12% and 6%; Population Tubulin-Different-Phenotype (%) [5]: 36% and 23%; Total Cell Count [5]: 191 and 281; Population Apoptotic (%) [6]: 95% and 96%; Population Fragmented Nuclei (%) [6]: 20% and 25%; Population Healthy Nuclei (%) [6]: 15% and 7%; Population Hoechst High Intensity Objects (%) [6]: 0%; Population Mitochondria Different-Phenotype (%) [6]: 18% and 25%; Population Mitotic Cells (%) [6]: 4%; Population Normal (%) [6]: 100%; Population Pyknosed Nuclei (%) [6]: 63% and 66%; Population Tubulin-Different-Phenotype (%) [6]: 81% and 87%; Total Cell Count [6]: 102 and 112

How did the “Population Apoptotic (%)” value [1] turn out when COCCNC1CCC(Nc2cc(-c3csc(NCC4(C#N)CCOCC4)n3)c(Cl)cn2)CC1 (configuration not stated) was run?
The value was 50% and 31%.

What about the “Population Fragmented Nuclei (%)” value [1] of the same molecule?
Its value is 7% and 12%.

And the “Population Healthy Nuclei (%)” value [1]?
The value was 73% and 67%.

And the “Population Hoechst High Intensity Objects (%)” value [1]?
Its value is 0%.

What about the “Population Membrane Permeable-Phenotype (%)” value [1] of the same molecule?
Its value is 2% and 7%.

And the “Population Mitochondria Different-Phenotype (%)” value [1]?
The value was 1% and 2%.

And the “Population Mitotic Cells (%)” value [1]?
The value was 50% and 68%.

What about the “Population Normal (%)” value [1] of the same molecule?
The value was 99%.

And the “Population Pyknosed Nuclei (%)” value [1]?
Its value is 19% and 20%.

What about the “Population Tubulin-Different-Phenotype (%)” value [1] of the same molecule?
Its value is 13% and 12%.

And the “Total Cell Count” value [1]?
Its value is 154 and 189.

What about the “Population Apoptotic (%)” value [2] of the same molecule?
The value was 48% and 47%.

What about the “Population Fragmented Nuclei (%)” value [2] of the same molecule?
Its value is 10% and 15%.

And the “Population Healthy Nuclei (%)” value [2]?
The value was 70% and 68%.

What about the “Population Hoechst High Intensity Objects (%)” value [2] of the same molecule?
Its value is 0%.

And the “Population Membrane Permeable-Phenotype (%)” value [2]?
The value was 12% and 13%.

And the “Population Mitochondria Different-Phenotype (%)” value [2]?
Its value is 5% and 10%.

And the “Population Mitotic Cells (%)” value [2]?
Its value is 51% and 52%.

And the “Population Normal (%)” value [2]?
Its value is 99% and 100%.

And the “Population Pyknosed Nuclei (%)” value [2]?
The value was 18% and 16%.

And the “Population Tubulin-Different-Phenotype (%)” value [2]?
The value was 79% and 67%.

What about the “Total Cell Count” value [2] of the same molecule?
Its value is 219 and 209.

What about the “Population Apoptotic (%)” value [3] of the same molecule?
The value was 55% and 74%.

And the “Population Fragmented Nuclei (%)” value [3]?
The value was 10% and 4%.

And the “Population Healthy Nuclei (%)” value [3]?
The value was 71% and 80%.

And the “Population Hoechst High Intensity Objects (%)” value [3]?
Its value is 0%.

And the “Population Membrane Permeable-Phenotype (%)” value [3]?
The value was 4% and 6%.

And the “Population Mitochondria Different-Phenotype (%)” value [3]?
Its value is 3% and 0%.

And the “Population Mitotic Cells (%)” value [3]?
Its value is 44% and 25%.

And the “Population Normal (%)” value [3]?
The value was 99% and 100%.

What about the “Population Pyknosed Nuclei (%)” value [3] of the same molecule?
The value was 17% and 15%.

And the “Population Tubulin-Different-Phenotype (%)” value [3]?
The value was 20% and 19%.

And the “Total Cell Count” value [3]?
Its value is 163 and 170.

What about the “Population Apoptotic (%)” value [4] of the same molecule?
The value was 53% and 65%.

And the “Population Fragmented Nuclei (%)” value [4]?
The value was 14% and 13%.

What about the “Population Healthy Nuclei (%)” value [4] of the same molecule?
The value was 72% and 73%.

And the “Population Hoechst High Intensity Objects (%)” value [4]?
The value was 1% and 0%.

And the “Population Membrane Permeable-Phenotype (%)” value [4]?
The value was 11%.

What about the “Population Mitochondria Different-Phenotype (%)” value [4] of the same molecule?
The value was 18%.

And the “Population Mitotic Cells (%)” value [4]?
Its value is 46% and 34%.

What about the “Population Normal (%)” value [4] of the same molecule?
The value was 98% and 100%.

And the “Population Pyknosed Nuclei (%)” value [4]?
The value was 12%.

And the “Population Tubulin-Different-Phenotype (%)” value [4]?
The value was 87% and 70%.

And the “Total Cell Count” value [4]?
The value was 206 and 210.

And the “Population Apoptotic (%)” value [5]?
The value was 59% and 68%.

And the “Population Fragmented Nuclei (%)” value [5]?
Its value is 9% and 11%.

And the “Population Healthy Nuclei (%)” value [5]?
Its value is 57% and 55%.

And the “Population Hoechst High Intensity Objects (%)” value [5]?
The value was 0%.

And the “Population Membrane Permeable-Phenotype (%)” value [5]?
The value was 14%.

And the “Population Mitochondria Different-Phenotype (%)” value [5]?
The value was 3% and 1%.

What about the “Population Mitotic Cells (%)” value [5] of the same molecule?
Its value is 40% and 31%.

And the “Population Normal (%)” value [5]?
Its value is 100%.

What about the “Population Pyknosed Nuclei (%)” value [5] of the same molecule?
Its value is 33% and 32%.

And the “Population Tubulin-Different-Phenotype (%)” value [5]?
The value was 30% and 22%.

And the “Total Cell Count” value [5]?
The value was 154 and 174.

What about the “Population Apoptotic (%)” value [6] of the same molecule?
Its value is 54% and 76%.

And the “Population Fragmented Nuclei (%)” value [6]?
Its value is 15% and 13%.

And the “Population Healthy Nuclei (%)” value [6]?
The value was 64% and 67%.

What about the “Population Hoechst High Intensity Objects (%)” value [6] of the same molecule?
Its value is 0% and 1%.

And the “Population Membrane Permeable-Phenotype (%)” value [6]?
Its value is 12% and 10%.

What about the “Population Mitochondria Different-Phenotype (%)” value [6] of the same molecule?
Its value is 18% and 16%.

What about the “Population Mitotic Cells (%)” value [6] of the same molecule?
The value was 45% and 23%.

What about the “Population Normal (%)” value [6] of the same molecule?
Its value is 99%.

What about the “Population Pyknosed Nuclei (%)” value [6] of the same molecule?
The value was 20% and 19%.

What about the “Population Tubulin-Different-Phenotype (%)” value [6] of the same molecule?
Its value is 81% and 71%.

And the “Total Cell Count” value [6]?
Its value is 207 and 200.
